Experimental data published in ChEMBL document CHEMBL4177755, “Combating Drug-Resistant Fungi with Novel Imperfectly Amphipathic Palindromic Peptides” (J Med Chem, 2018).

Assays:
Escherichia coli [1] = experiment: Antibacterial activity against Escherichia coli ATCC 25922 after 18 hrs in presence of FeCl3 by broth dilution method; type: functional; conditions: ATCC 25922, 18 h
Escherichia coli [2] = experiment: Antibacterial activity against Escherichia coli ATCC 25922 after 18 hrs in presence of CaCl2 by broth dilution method; type: functional; conditions: ATCC 25922, 18 h
Escherichia coli [3] = experiment: Antibacterial activity against Escherichia coli ATCC 25922 after 18 hrs in presence of KCl by broth dilution method; type: functional; conditions: ATCC 25922, 18 h
Candida albicans [4] = experiment: Antifungal activity against Candida albicans cgmcc 2.2086 in presence of NH4Cl by broth dilution method; type: functional
Candida albicans [5] = experiment: Fungicidal activity against fluconazole-resistant Candida albicans 17546 after 96 hrs; type: functional; conditions: Candida albicans, 17546, 96 h; read-out: MFC99.9
How it was run: (§1)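 After the 48 h, 28 °C broth microdilution in MOPS-buffered RPMI 1640 (inoculum (0.5−1) × 10^3 CFU/mL), 50 μL from each well was plated on YM agar for a further 48 h at 28 °C. MFC is the lowest concentration killing at least 99.9% of cells. Triplicate, three biological replicates.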

Candida albicans [6] = experiment: Antifungal activity against fluconazole-resistant Candida albicans 56452 after 48 hrs by broth microdilution method; type: functional; conditions: Candida albicans, 56452, 48 h
How it was run: (§2)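 Modified CLSI M27-A2 broth microdilution. Yeast at (0.5−1) × 10^3 CFU/mL in MOPS-buffered RPMI 1640 was mixed 1:1 with peptide serially diluted in 0.2% BSA and incubated 48 h at 28 °C. Absorbance was read at 492 nm; MIC is the lowest concentration inhibiting 95% of growth. Triplicate, three biological replicates.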

[7] = Cytotoxicity against HEK293T cells assessed as cell viability at 2 to 64 uM after 24 hrs by MTT assay relative to control; type: cell-based, HEK-293T; conditions: human, read-out: Activity
How it was run: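 MTT viability assay. RAW264.7 or HEK293T cells at (1.0−2.0) × 10^5 per well were exposed to a peptide concentration series for 24 h at 37 °C in 5% CO2. MTT was then added at 0.5 mg/mL final for 4 h; formazan was dissolved in DMSO and read at 570 nm. Results average three independent trials.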

Candida albicans [8] = experiment: Fungicidal activity against Candida albicans SP3903 after 96 hrs; type: functional; conditions: SP3903, 96 h, read-out: MFC99.9; how it was run: as §1
Candida albicans [9] = experiment: Antifungal activity against Candida albicans cgmcc 2.2086 in presence of ZnCl2 by broth dilution method; type: functional
Candida parapsilosis [10] = experiment: Fungicidal activity against Candida parapsilosis cgmcc 2.3989 after 96 hrs; type: functional; conditions: Lodderomyces parapsilosis, cgmcc 2.3989, 96 h; read-out: MFC99.9
How it was run: (§3)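 Wells from the 48 h, 28 °C RPMI 1640/MOPS microdilution plates were plated on YM agar and incubated a further 48 h at 28 °C. MFC is the lowest concentration killing at least 99.9% of cells. Run in triplicate with three biological replicates.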

Candida albicans [11] = experiment: Fungicidal activity against fluconazole-resistant Candida albicans 56452 after 96 hrs; type: functional; conditions: Candida albicans, 56452, 96 h; read-out: MFC99.9; how it was run: as §1
Candida albicans [12] = experiment: Antifungal activity against Candida albicans 14936 after 48 hrs by broth microdilution method; type: functional; conditions: Candida albicans, 14936, 48 h; how it was run: as §2
Candida albicans [13] = experiment: Antifungal activity against Candida albicans cgmcc 2.2086 in presence of CaCl2 by broth dilution method; type: functional
Staphylococcus aureus [14] = experiment: Bactericidal activity against Staphylococcus aureus ATCC 29213; type: functional; conditions: read-out: MBC99.9
How it was run: (§4)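 Wells from the 24 h, 37 °C MHB microdilution plates (bacteria at a final (0.5−1) × 10^5 CFU/mL; peptide diluted in 0.2% BSA) were plated on agar and incubated overnight. MBC is the lowest concentration killing >99.9% of cells. Each test was reproduced at least 3 times.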

Candida albicans [15] = experiment: Antifungal activity against Candida albicans isolated from alveolar fluid after 48 hrs by broth microdilution method; type: functional; how it was run: as §2
Candida albicans [16] = experiment: Fungicidal activity against Candida albicans 14936 after 96 hrs; type: functional; conditions: Candida albicans, 14936, 96 h; read-out: MFC99.9; how it was run: as §1
Escherichia coli [17] = experiment: Antibacterial activity against Escherichia coli ATCC 25922 after 24 hrs; type: functional; conditions: ATCC 25922, 24 h
How it was run: (§5)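 Broth microdilution. Mid-log bacteria in MHB at a final (0.5−1) × 10^5 CFU/mL were mixed with equal volumes of peptide serially diluted in 0.2% BSA. Plates were incubated 24 h at 37 °C and read at A492. MIC is the lowest concentration inhibiting 95% of growth. Each test was repeated at least 3 times.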

Candida albicans [18] = experiment: Antifungal activity against Candida albicans cgmcc 2.2086 in presence of NaCl by broth dilution method; type: functional
Salmonella typhimurium = experiment: Bactericidal activity against Salmonella typhimurium ATCC 14028; type: functional, Salmonella enterica subsp. enterica serovar Typhimurium; conditions: Salmonella enterica, read-out: MBC99.9; how it was run: as §4
[19] = Bactericidal activity against Salmonella pullorum ATCC 7913; type: functional, Salmonella enterica subsp. enterica serovar Pullorum; conditions: Salmonella enterica, read-out: MBC99.9; how it was run: as §4
Candida albicans [20] = experiment: Fungicidal activity against Candida albicans isolated from alveolar fluid after 96 hrs; type: functional; conditions: read-out: MFC99.9; how it was run: as §1
Candida parapsilosis [21] = experiment: Antifungal activity against Candida parapsilosis cgmcc 2.3989 after 48 hrs by broth microdilution method; type: functional; conditions: Lodderomyces parapsilosis, cgmcc 2.3989, 48 h
How it was run: (§6)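 Modified CLSI M27-A2 broth microdilution. Yeast were suspended in MOPS-buffered RPMI 1640 at a final (0.5−1) × 10^3 CFU/mL and mixed 1:1 with peptide serially diluted in 0.2% BSA. Plates were incubated 48 h at 28 °C and read at A492. MIC is the lowest concentration giving 95% inhibition. Run in triplicate with three biological replicates.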

Staphylococcus aureus [22] = experiment: Antibacterial activity against Staphylococcus aureus ATCC 29213 after 24 hrs; type: functional; conditions: ATCC 29213, 24 h
How it was run: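 Modified NCCLS broth microdilution. Mid-log bacteria at (0.5−1) × 10^5 CFU/mL in MHB were mixed 1:1 with peptide serially diluted in 0.2% BSA and incubated 24 h at 37 °C. Absorbance was read at 492 nm; MIC is the lowest concentration inhibiting 95% of growth. At least 3 repeats.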

Escherichia coli [23] = experiment: Antibacterial activity against Escherichia coli ATCC 25922 after 18 hrs in presence of ZnCl2 by broth dilution method; type: functional; conditions: ATCC 25922, 18 h
Candida albicans [24] = experiment: Fungicidal activity against Candida albicans SP3931 after 96 hrs; type: functional; conditions: SP3931, 96 h, read-out: MFC99.9; how it was run: as §1
Candida albicans [25] = experiment: Fungicidal activity against Candida albicans SP3902 after 96 hrs; type: functional; conditions: SP3902, 96 h, read-out: MFC99.9; how it was run: as §1
Candida tropicalis [26] = experiment: Fungicidal activity against Candida tropicalis cgmcc 2.1975 after 96 hrs; type: functional; conditions: cgmcc 2.1975, 96 h, read-out: MFC99.9; how it was run: as §3
Candida albicans [27] = experiment: Fungicidal activity against Candida albicans SP3876 after 96 hrs; type: functional; conditions: SP3876, 96 h, read-out: MFC99.9; how it was run: as §1
Escherichia coli [28] = experiment: Antibacterial activity against Escherichia coli 1005 after 24 hrs; type: functional; conditions: Escherichia coli, 1005, 24 h; how it was run: as §5
Pichia kudriavzevii = experiment: Antifungal activity against Candida krusei cgmcc 2.1857 after 48 hrs by broth microdilution method; type: functional; conditions: cgmcc 2.1857, 48 h; how it was run: as §6
Candida tropicalis [29] = experiment: Antifungal activity against Candida tropicalis cgmcc 2.1975 after 48 hrs by broth microdilution method; type: functional; conditions: cgmcc 2.1975, 48 h; how it was run: as §6
Candida albicans [30] = experiment: Fungicidal activity against fluconazole-resistant Candida albicans 56214 after 96 hrs; type: functional; conditions: Candida albicans, 56214, 96 h; read-out: MFC99.9; how it was run: as §1

Substance	MIC (Escherichia coli [1]) [µM]	MIC (Escherichia coli [2]) [µM]	MIC (Escherichia coli [3]) [µM]	MIC (Candida albicans [4]) [µM]	MFC (Candida albicans [5]) [µM]	MIC95 (Candida albicans [6]) [µM]	viability at 24 h, up to 64 µM [7] [%]	MFC (Candida albicans [8]) [µM]	MIC (Candida albicans [9]) [µM]	MFC (Candida parapsilosis [10]) [µM]	MFC (Candida albicans [11]) [µM]	MIC95 (Candida albicans [12]) [µM]	MIC (Candida albicans [13]) [µM]	MBC (Staphylococcus aureus [14]) [µM]	MIC95 (Candida albicans [15]) [µM]	MFC (Candida albicans [16]) [µM]	MIC95 (Escherichia coli [17]) [µM]	MIC (Candida albicans [18]) [µM]	MBC (Salmonella typhimurium) [µM]	MBC [19] [µM]	further results
H-RFFRRFRRFFR-NH2	8	8	8	4	8	8	70 to 80	4	8	> 64	8	8	64	16	8	16	8	32	8	8	MFC (Candida albicans [20]): 16 µM; MIC95 (Candida parapsilosis [21]): > 64 µM; MIC95 (Staphylococcus aureus [22]): 8 µM; MIC (Escherichia coli [23]): 8 µM; MFC (Candida albicans [24]): 16 µM; MFC (Candida albicans [25]): 8 µM; MFC (Candida tropicalis [26]): 4 µM; MFC (Candida albicans [27]): 8 µM; MIC95 (Escherichia coli [28]): 8 µM; MIC95 (Pichia kudriavzevii): 2 µM; MIC95 (Candida tropicalis [29]): 2 µM; MFC (Candida albicans [30]): 16 µM
H-RFRFFFRFR-NH2	4	4	4	8	4	4	70 to 80	4	8	32	4	8	64	8	8	8	4	32	8	8	MFC (Candida albicans [20]): 16 µM; MIC95 (Candida parapsilosis [21]): 16 µM; MIC95 (Staphylococcus aureus [22]): 4 µM; MIC (Escherichia coli [23]): 4 µM; MFC (Candida albicans [24]): 16 µM; MFC (Candida albicans [25]): 4 µM; MFC (Candida tropicalis [26]): 4 µM; MFC (Candida albicans [27]): 8 µM; MIC95 (Escherichia coli [28]): 4 µM; MIC95 (Pichia kudriavzevii): 4 µM; MIC95 (Candida tropicalis [29]): 2 µM; MFC (Candida albicans [30]): 16 µM
